Assays:
Type in all cases: ADME, organism-based, Macaca mulatta
[1] = Drug level in normal rhesus monkey cerebellum assessed as standard uptake value at 81.2 MBq, iv after 135 mins by microPET; details: in vivo, 2.25 h
Procedure, shortened: (§1)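 One normal rhesus monkey, each tracer given iv via the vena saphena (81.2, 96.3 or 109.4 MBq), with 1 day between tracer injections. Dynamic brain μPET over 180 min used frames of 5 × 60 s, 5 × 120 s, 9 × 300 s and 12 × 600 s. Images were reconstructed by filtered back projection with a RAMP filter. Regional time-activity curves were expressed as SUV.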

[2] = Drug level in normal rhesus monkey parietal cortex assessed as standard uptake value at 81.2 MBq, iv after 6 mins by microPET; details: in vivo, 0.1 h
[3] = Drug level in normal rhesus monkey frontal cortex assessed as standard uptake value at 81.2 MBq, iv after 17.5 mins by microPET; details: in vivo
[4] = Drug level in normal rhesus monkey white matter assessed as standard uptake value at 81.2 MBq, iv after 175 mins by microPET; details: in vivo
[5] = Drug level in normal rhesus monkey frontal cortex assessed as standard uptake value at 81.2 MBq, iv after 155 mins by microPET; details: in vivo
[6] = Drug level in normal rhesus monkey parietal cortex assessed as standard uptake value at 81.2 MBq, iv after 14 mins by microPET; details: in vivo
[7] = Drug level in normal rhesus monkey cerebellum assessed as standard uptake value at 81.2 MBq, iv after 115 mins by microPET; details: in vivo; procedure, shortened: as §1
[8] = Drug level in normal rhesus monkey parietal cortex assessed as standard uptake value at 81.2 MBq, iv after 22.5 mins by microPET; details: in vivo, 0.375 h
[9] = Drug level in normal rhesus monkey pons assessed as standard uptake value at 96.3 MBq, iv after 10 mins by microPET; details: in vivo
[10] = Drug level in normal rhesus monkey cerebellum assessed as standard uptake value at 96.3 MBq, iv after 1.5 mins by microPET; details: in vivo, 0.025 h; procedure, shortened: as §1
[11] = Drug level in normal rhesus monkey pons assessed as standard uptake value at 96.3 MBq, iv after 8 mins by microPET; details: in vivo
[12] = Drug level in normal rhesus monkey pons assessed as standard uptake value at 96.3 MBq, iv after 65 mins by microPET; details: in vivo
[13] = Drug level in normal rhesus monkey cerebellum assessed as standard uptake value at 96.3 MBq, iv after 6 mins by microPET; details: in vivo, 0.1 h
Procedure, shortened: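 Single normal rhesus monkey; each tracer given iv via the vena saphena, with 1 day between tracer injections. Dynamic μPET ran 180 min (5×60 s, 5×120 s, 9×300 s, 12×600 s). Images were reconstructed by filtered back projection with a RAMP filter. Regional time-activity curves were expressed as SUV.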

[14] = Drug level in normal rhesus monkey frontal cortex assessed as standard uptake value at 96.3 MBq, iv after 57.5 mins by microPET; details: in vivo
[15] = Drug level in normal rhesus monkey parietal cortex assessed as standard uptake value at 96.3 MBq, iv after 37.5 mins by microPET; details: in vivo, 0.625 h
[16] = Drug level in normal rhesus monkey frontal cortex assessed as standard uptake value at 96.3 MBq, iv after 4.5 mins by microPET; details: in vivo, 0.075 h
[17] = Drug level in normal rhesus monkey cerebellum assessed as standard uptake value at 109.4 MBq, iv after 12.5 mins by microPET; details: in vivo
[18] = Drug level in normal rhesus monkey cerebellum assessed as standard uptake value at 109.4 MBq, iv after 47.5 mins by microPET; details: in vivo
Procedure, shortened: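 One normal rhesus monkey received each tracer via the vena saphena, with 1 day between injections. Dynamic μPET ran 180 min for 18F tracers (5×60 s, 5×120 s, 9×300 s, 12×600 s) and 90 min for the 11C tracer (5×60 s, 5×120 s, 9×300 s, 3×600 s). Filtered back-projection reconstruction (RAMP filter) was used. Time-activity curves were drawn to give regional SUV.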

[19] = Drug level in normal rhesus monkey thalamus assessed as standard uptake value at 109.4 MBq, iv after 69 mins by microPET; details: in vivo, 1.15 h
[20] = Drug level in normal rhesus monkey frontal cortex assessed as standard uptake value at 109.4 MBq, iv after 93 mins by microPET; details: in vivo, 1.55 h
[21] = Drug level in normal rhesus monkey thalamus assessed as standard uptake value at 109.4 MBq, iv after 12.5 mins by microPET; details: in vivo
[22] = Drug level in normal rhesus monkey thalamus assessed as standard uptake value at 109.4 MBq, iv after 22.5 mins by microPET; details: in vivo, 0.375 h
[23] = Drug level in normal rhesus monkey parietal cortex assessed as standard uptake value at 109.4 MBq, iv after 42.5 mins by microPET; details: in vivo
[24] = Drug level in normal rhesus monkey pons assessed as standard uptake value at 152.9 MBq, iv after 12 mins by microPET; details: in vivo, 0.2 h
[25] = Drug level in normal rhesus monkey white matter assessed as standard uptake value at 152.9 MBq, iv after 37.5 mins by microPET; details: in vivo, 0.625 h
[26] = Drug level in normal rhesus monkey parietal cortex assessed as standard uptake value at 152.9 MBq, iv after 42.5 mins by microPET; details: in vivo
[27] = Drug level in normal rhesus monkey pons assessed as standard uptake value at 152.9 MBq, iv after 37.5 mins by microPET; details: in vivo, 0.625 h
[28] = Drug level in normal rhesus monkey parietal cortex assessed as standard uptake value at 152.9 MBq, iv after 75 mins by microPET; details: in vivo, 1.25 h
[29] = Drug level in normal rhesus monkey pons assessed as standard uptake value at 152.9 MBq, iv after 32.5 mins by microPET; details: in vivo
[30] = Drug level in normal rhesus monkey white matter assessed as standard uptake value at 152.9 MBq, iv after 14 mins by microPET; details: in vivo
[31] = Drug level in normal rhesus monkey thalamus assessed as standard uptake value at 152.9 MBq, iv after 42.5 mins by microPET; details: in vivo
[32] = Drug level in normal rhesus monkey frontal cortex assessed as standard uptake value at 152.9 MBq, iv after 37.5 mins by microPET; details: in vivo, 0.625 h
Procedure, shortened: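 Single normal rhesus monkey; tracer given iv via the vena saphena, 1 day apart from the other tracer injections. Dynamic μPET ran 90 min (5×60 s, 5×120 s, 9×300 s, 3×600 s). Images were reconstructed by filtered back projection with a RAMP filter. Regional time-activity curves were expressed as SUV.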

[33] = Drug level in normal rhesus monkey thalamus assessed as standard uptake value at 152.9 MBq, iv after 32.5 mins by microPET; details: in vivo
[34] = Drug level in normal rhesus monkey thalamus assessed as standard uptake value at 152.9 MBq, iv after 4.5 mins by microPET; details: in vivo, 0.075 h
[35] = Drug level in normal rhesus monkey white matter assessed as standard uptake value at 152.9 MBq, iv after 4.5 mins by microPET; details: in vivo, 0.075 h
[36] = Drug level in normal rhesus monkey parietal cortex assessed as standard uptake value at 152.9 MBq, iv after 12 mins by microPET; details: in vivo, 0.2 h

**Q.** With CNc1ccc2nc(-c3ccc([18F])cc3)sc2c1 as the molecule, how does the SUV [1] read?
**A.** 1.594

**Q.** What about the SUV [2] of the same molecule?
**A.** 4.972

**Q.** And the SUV [3]?
**A.** 5.789

**Q.** What about the SUV [4] of the same molecule?
**A.** 4.226

**Q.** And the SUV [5]?
**A.** 4.381

**Q.** What about the SUV [6] of the same molecule?
**A.** 4.798

**Q.** And the SUV [7]?
**A.** 1.715

**Q.** What about the SUV [8] of the same molecule?
**A.** 4.538

**Q.** For CN(C)c1ccc2nc(-c3ccc([18F])cc3)sc2c1, which SUV [9] is on record?
**A.** 1.57

**Q.** And the SUV [10]?
**A.** 1.17

**Q.** And the SUV [11]?
**A.** 1.44

**Q.** And the SUV [12]?
**A.** 1.83

**Q.** What about the SUV [13] of the same molecule?
**A.** 1.72

**Q.** What about the SUV [14] of the same molecule?
**A.** 2.01

**Q.** And the SUV [15]?
**A.** 1.84

**Q.** What about the SUV [16] of the same molecule?
**A.** 1.64

**Q.** For Nc1ccc2nc(-c3ccc([18F])cc3)sc2c1, which SUV [17] is on record?
**A.** 5.33

**Q.** And the SUV [18]?
**A.** 3.54

**Q.** And the SUV [19]?
**A.** 5.32

**Q.** And the SUV [20]?
**A.** 4.25

**Q.** What about the SUV [21] of the same molecule?
**A.** 5.39

**Q.** And the SUV [22]?
**A.** 5.55

**Q.** And the SUV [23]?
**A.** 4.54

**Q.** With [11CH3]Nc1ccc(-c2nc3ccc(O)cc3s2)cc1 [PITTSBURGH COMPOUND B] as the molecule, how does the SUV [24] read?
**A.** 2.117

**Q.** And the SUV [25]?
**A.** 1.095

**Q.** And the SUV [26]?
**A.** 0.906

**Q.** And the SUV [27]?
**A.** 1.229

**Q.** What about the SUV [28] of the same molecule?
**A.** 0.682

**Q.** What about the SUV [29] of the same molecule?
**A.** 1.365

**Q.** What about the SUV [30] of the same molecule?
**A.** 1.428

**Q.** And the SUV [31]?
**A.** 1.223

**Q.** And the SUV [32]?
**A.** 0.912

**Q.** And the SUV [33]?
**A.** 1.517

**Q.** What about the SUV [34] of the same molecule?
**A.** 2.075

**Q.** What about the SUV [35] of the same molecule?
**A.** 1.334

**Q.** And the SUV [36]?
**A.** 2.062
